Measured values reported in ChEMBL document CHEMBL1681654, “Structure and activity relationship of 2-(substituted benzoyl)-hydroxyindoles as novel CaMKII inhibitors” (Bioorg Med Chem Lett, 2011).

Assay: Inhibition of recombinant CAMK2 expressed in Sf9 cells after 20 mins
Procedure, shortened: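 Baculovirus-expressed CaMKII from infected Sf9 cells (harvested day 3), purified on calmodulin affinity resin. Assayed in 25 mM Tris–HCl pH 7.5, 2 mM DTT, 10 mM MgCl₂, 0.1% CHAPS, 1 mM CaCl₂ with autocamtide-2 substrate, CaM and [γ-³³P]ATP (350–1500 cpm/pmol); 20 min, 30 °C. Reaction spotted onto P30 filtermat, washed with 75 mM phosphoric acid, counted by scintillation.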

SMILES | IC50 [µM]
O=C(c1ccccc1)c1cc2cc(O)ccc2[nH]1 | 10
O=C(c1ccc(F)cc1)c1cc2cc(O)ccc2[nH]1 | > 10
O=C(c1ccc(Cl)cc1)c1cc2cc(O)ccc2[nH]1 | > 10
Cc1ccc(C(=O)c2cc3cc(O)ccc3[nH]2)cc1 | 8.8
COc1ccc(C(=O)c2cc3cc(O)ccc3[nH]2)cc1 | > 10
O=C(c1ccc(OC(F)(F)F)cc1)c1cc2cc(O)ccc2[nH]1 | > 10
O=C(c1ccc(-c2ccccc2)cc1)c1cc2cc(O)ccc2[nH]1 | 6.4
O=C(c1ccc(Oc2ccccc2)cc1)c1cc2ccccc2[nH]1 | 7.5
O=C(c1ccc(OC2CCCC2)cc1)c1cc2cc(O)ccc2[nH]1 | 3.9
O=C(c1ccc(OC2CCCCC2)cc1)c1cc2cc(O)ccc2[nH]1 | 2.3
O=C(c1ccc(OC2CCOC2)cc1)c1cc2cc(O)ccc2[nH]1 (stereo unspecified) | 6.8
O=C(c1ccc(OC2CCNCC2)cc1)c1cc2cc(O)ccc2[nH]1 | > 10
CN1CCC(Oc2ccc(C(=O)c3cc4cc(O)ccc4[nH]3)cc2)CC1 | > 10
CC(=O)N1CCC(Oc2ccc(C(=O)c3cc4cc(O)ccc4[nH]3)cc2)CC1 | 9.9
O=C(c1ccc(Oc2ccccc2)cc1)c1cc2cc(O)ccc2n1S(=O)(=O)c1ccccc1 | > 10
O=C(c1ccc(Oc2ccccc2)cc1)c1cc2nc(O)ccc2[nH]1 | > 10
O=C(c1ccc(Oc2ccccc2)cc1)c1cc2cc(O)ncc2[nH]1 | 6.8

The next lines start with the values.

IC50 [µM] | SMILES
1.6 | COc1ccc(S(=O)(=O)N(CCO)c2ccccc2CN(C)C/C=C/c2ccc(Cl)cc2)cc1
1.8 | O=C(c1cc2cc(O)ccc2[nH]1)c1ccccc1Oc1ccccc1
1.7 | O=C(c1cccc(Oc2ccccc2)c1)c1cc2cc(O)ccc2[nH]1
0.61 | O=C(c1ccc(Oc2ccccc2)cc1)c1cc2cc(O)ccc2[nH]1
2.3 | O=C(c1ccc(Oc2ccccc2)cc1)c1cc2ccc(O)cc2[nH]1
1.3 | Cn1c(C(=O)c2ccc(Oc3ccccc3)cc2)cc2cc(O)ccc21
1.9 | O=C(c1ccc(Oc2ccccc2)cc1)c1cc2cc(O)ccc2n1CCO
0.77 | CCOC(=O)Cn1c(C(=O)c2ccc(Oc3ccccc3)cc2)cc2cc(O)ccc21
1.8 | O=C(O)Cn1c(C(=O)c2ccc(Oc3ccccc3)cc2)cc2cc(O)ccc21
